Published values gathered from unrelated publications.
Lines come from different studies, so protocols differ.
Organism: Plasmodium falciparum
Effect on: parasite growth

SMILES | method | strain | tested at | time | setting | quantity | result
CCn1cc(C(=O)O)c(=O)c2cc(F)c(N3CCC(C)CC3)cc21 |  | 3D7 |  | 72 h | blood stage | EC50 | > 10000 nM
COc1ccc(Nc2ccnc3cc(-c4ccc(S(=O)(=O)N5CCN(C)CC5)cc4)ccc23)cc1Cl |  | D6 |  |  | drug-resistant strain, blood stage | EC50 | 12 nM
O=C(Nc1cc(F)ccc1C(=O)O)c1ccc(-c2ccccc2)cc1 | SYBR Green | NF54 | 10 µM | 96 h | blood stage | inhibition | 17.2%
CCCC1CCN(c2cc3c(cc2F)c(=O)c(C(=O)OCC)cn3CC)CC1 |  | 3D7 |  | 72 h | blood stage | EC50 | 30 nM
O=C(c1ccc(Nc2nccc(-c3ccc4ccccc4c3)n2)cc1)N1CCC(N2CCCC2)CC1 | SYBR Green | 3D7 | 1 µM |  | blood stage | inhibition | > 75%
CN1CCN(c2ccnc(Nc3ccc4c(Nc5ccc(OCc6cccc(F)c6)c(Cl)c5)ccnc4c3)n2)CC1 |  | D6 |  |  | drug-resistant strain, blood stage | EC50 | 25 nM
O=C(Nc1ccc(F)cc1C(=O)O)c1ccc(-c2ccccc2)cc1 |  | NF54 | 2 µM | 48 h | gametocyte | inhibition | 43.5%
CCN(CC)CCCC(C)Nc1ccnc2cc(Cl)ccc12 (centres unmarked) |  | D6 |  |  | blood stage | IC50 | 30 nM
CN1CCN(c2nccc(Nc3ccc4c(Nc5cnccn5)ccnc4c3)n2)CC1 |  | D6 |  |  | drug-resistant strain, blood stage | EC50 | 180 nM
O=C(Nc1c(F)cccc1C(=O)O)c1ccc(-c2ccccc2)cc1 | SYBR Green | NF54 | 10 µM | 96 h | blood stage | inhibition | 6.4%
CN1CCN(S(=O)(=O)c2ccc(-c3ccc4c(Nc5ccnnc5)ccnc4c3)cc2)CC1 |  | D6 |  |  | drug-resistant strain, blood stage | EC50 | 2100 nM
CCn1cc(-c2ccnn2C)c(=O)c2cc(F)c(N3CCC(C)CC3)cc21 |  | 3D7 |  | 72 h | blood stage | EC50 | > 10000 nM
Cc1cccc(C(=O)O)c1NC(=O)c1cccc(-c2ccccc2)c1 |  | NF54 | 2 µM | 48 h | gametocyte | inhibition | 31.8%
CCn1cc(-c2nnc(-c3cccnc3)o2)c(=O)c2cc(F)c(N3CCC(C)CC3)cc21 |  | 3D7 |  | 72 h | blood stage | EC50 | > 10000 nM
Cc1ccc(-c2ccccc2C(=O)Nc2c(C)cccc2C(=O)O)cc1 | SYBR Green | NF54 | 10 µM | 96 h | blood stage | inhibition | 8.4%
c1cnc(Nc2ccnc3cc(-c4cn[nH]c4)ccc23)cn1 |  | D6 |  |  | drug-resistant strain, blood stage | EC50 | 940 nM
CCn1cc(-c2nc(C)no2)c(=O)c2cc(F)c(N3CCC(Cc4ccccc4)CC3)cc21 |  | 3D7 |  | 72 h | blood stage | EC50 | 9 nM
